≈ marks a conversion by molar mass, not a printed value.
Key:
[1] = Metabolic stability in human liver microsomes assessed as parent compound remaining after 10 mins; format: ADME, microsome; conditions: read-out: Stability
Method in brief: (§1)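 Compound at 3 μM was incubated with human or rat liver microsomes, and the percentage of parent compound remaining was measured after 10 min.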

[2] = test system: Human immunodeficiency virus 1; test: Antiviral activity against ENV pseudotyped CCR5-tropic HIV1 […] infected in human HeLa67 cells after 3 days by luciferase reporter gene assay; format: functional, organism-based; conditions: Human immunodeficiency virus 1, HeLa67, 72 h
Method in brief: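 Single-cycle infection with env-deleted, luciferase-reporter HIV-1 pseudotyped with the JRFL (CCR5) envelope, supplied by transfection; viral titers normalized by luminescence without compound. HeLa 67 cells were infected in the presence of compounds given as 3-fold serial dilutions made from 30 mM DMSO stocks.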

[3] = Half life in Sprague-Dawley rat at 1 mg/kg, iv; format: ADME, organism-based; conditions: in vivo
[4] = AUC in Sprague-Dawley rat at 5 mg/kg, po after 24 hrs; format: ADME, organism-based; parameters: time < 24 hr, dose 5 mg/kg, route oral; conditions: in vivo
Method in brief: (§2)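 Male Sprague-Dawley rats (300−350 g) with jugular vein and/or bile duct cannulas, n = 3 per route; dosed as a solution in PEG-400/ethanol (90/10). The iv dose was 1 mg/kg given as a 0.5 min bolus, with jugular blood sampled from 2 to 1440 min. The po dose was 5 mg/kg after an overnight fast, sampled from 15 to 1440 min. Plasma was taken from EDTA blood.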

[5] = Volume of distribution at steady state in Sprague-Dawley rat at 1 mg/kg, iv; format: ADME, organism-based; conditions: in vivo, read-out: Vdss; method in brief: as §2
MT2 = test: Cytotoxicity against human MT2 cells assessed as decrease in cell viability after 3 days […]; format: functional; conditions: MT2, 72 h
[6] = Permeability in human Caco2 cells; format: ADME, cell-based; conditions: Caco-2, read-out: permeability
[7] = Metabolic stability in rat liver microsomes assessed as parent compound remaining after 10 mins; format: ADME, microsome; conditions: read-out: Stability; method in brief: as §1
[8] = Clearance in Sprague-Dawley rat at 1 mg/kg, iv; format: ADME, organism-based; conditions: in vivo
[9] = Oral bioavailability in Sprague-Dawley rat at 5 mg/kg; format: ADME, organism-based; conditions: in vivo; method in brief: as §2
[10] = Aqueous solubility of the compound; format: physicochemical; conditions: buffer
[11] = Half life in human liver microsomes; format: ADME, microsome
[12] = Half life in rat liver microsomes; format: ADME, microsome

Compound COc1cnc(-n2cc(C)nn2)c2[nH]cc(C(=O)C(=O)N3CCN(C(=O)c4ccccc4)[C@H](C)C3)c12 has a remaining at 10 min [1] of 74%, an EC50 [2] of 0.13 nM and a half-life [3] of 1.4 h. The AUC at 24 h [4] was 34.8 µM·h, the Vd [5] was 0.29 L/kg and the CC50 (MT2) was 124000 nM. It also gave a Papp [6] of 22.4 ×10⁻⁶ cm/s, a remaining at 10 min [7] of 76% and a clearance [8] of 4.3 mL/min/kg. For the same compound, the bioavailability [9] was 65.5%.
In the case of COc1cnc(-n2ccc(C)n2)c2[nH]cc(C(=O)C(=O)N3CCN(C(=O)c4ccccc4)[C@H](C)C3)c12, the remaining at 10 min [1] is reported as 72%, the EC50 [2] is reported as 0.16 nM and the solubility [10] is reported as 69 µg/mL (≈ 142 µM). For the same compound, the half-life [3] was 0.56 h, the AUC at 24 h [4] was 13.2 µM·h and the Vd [5] was 0.47 L/kg. The CC50 (MT2) was 142000 nM, the Papp [6] was 20 ×10⁻⁶ cm/s and the remaining at 10 min [7] was 78%. It also gave a bioavailability [9] of 72.8%.
O=C(C(=O)N1CCN(C(=O)c2ccccc2)CC1)c1c[nH]c2ccccc12 gave a half-life [11] of over 1.67 h, a half-life [12] of over 1.67 h and a Papp [6] of over 10 ×10⁻⁶ cm/s.
Work on COc1cnc(-n2ccc(N)n2)c2[nH]cc(C(=O)C(=O)N3CCN(C(=O)c4ccccc4)CC3)c12 yielded a remaining at 10 min [1] of 98%, an EC50 [2] of 0.04 nM and a half-life [3] of 0.5 h. For the same compound, the AUC at 24 h [4] was 0.03 µM·h, the Vd [5] was 0.4 L/kg and the CC50 (MT2) was over 150000 nM. For the same compound, the Papp [6] was under 1.5 ×10⁻⁶ cm/s, the remaining at 10 min [7] was 99% and the clearance [8] was 57 mL/min/kg. For the same compound, the bioavailability [9] was 0.8%.
Compound COCc1ncn(-c2ncc(OC)c3c(C(=O)C(=O)N4CCN(C(=O)c5ccccc5)[C@H](C)C4)c[nH]c23)n1 has a half-life [11] of 1.67 h, an EC50 [2] of 0.09 nM and a CC50 (MT2) of over 300000 nM. The half-life [12] was 1.67 h and the Papp [6] was 2.2 ×10⁻⁶ cm/s.
CCc1ncn(-c2ncc(OC)c3c(C(=O)C(=O)N4CCN(C(=O)c5ccccc5)[C@H](C)C4)c[nH]c23)n1 gave a remaining at 10 min [1] of 84%, an EC50 [2] of 0.08 nM and a half-life [3] of 3 h. The AUC at 24 h [4] was 82 µM·h, the Vd [5] was 0.2 L/kg and the CC50 (MT2) was 281000 nM. The Papp [6] was 31.5 ×10⁻⁶ cm/s, the remaining at 10 min [7] was 90% and the bioavailability [9] was 88.4%.
COc1cnc(-n2ccc(C)n2)c2[nH]cc(C(=O)C(=O)N3CCN(C(=O)c4ccccc4)CC3)c12 gave a remaining at 10 min [1] of 80%, an EC50 [2] of 0.05 nM and a solubility [10] of 17 µg/mL (≈ 36 µM). It also gave a half-life [3] of 0.9 h, an AUC at 24 h [4] of 15.7 µM·h and a Vd [5] of 0.23 L/kg. The CC50 (MT2) was 130000 to 154000 nM, the Papp [6] was 26 ×10⁻⁶ cm/s and the remaining at 10 min [7] was 100%. For the same compound, the bioavailability [9] was 43.7%.
Compound COc1cnc(-c2cnccn2)c2[nH]cc(C(=O)C(=O)N3CCN(C(=O)c4ccccn4)CC3)c12 has a remaining at 10 min [1] of 100%, a half-life [11] of over 1.67 h and an EC50 [2] of 0.11 nM. It also gave a half-life [3] of 4 h, an AUC at 24 h [4] of 14.6 µM·h and a Vd [5] of 1.9 L/kg. The CC50 (MT2) was over 300000 nM, the remaining at 10 min [7] was 27% and the bioavailability [9] was 85%.
CCc1ncn(-c2ncc(OC)c3c(C(=O)C(=O)N4CCN(C(=O)c5ccccc5)CC4)c[nH]c23)n1 showed a remaining at 10 min [1] of 100%, an EC50 [2] of 0.05 nM and a half-life [3] of 3.3 h. It also gave an AUC at 24 h [4] of 254 µM·h, a Vd [5] of 0.12 L/kg and a CC50 (MT2) of 90000 nM. The Papp [6] was 26.1 ×10⁻⁶ cm/s, the remaining at 10 min [7] was 94% and the clearance [8] was 0.7 mL/min/kg. It also gave a bioavailability [9] of 86%.
CCN(CC)CCNc1ncn(-c2ncc(OC)c3c(C(=O)C(=O)N4CCN(C(=O)c5ccccc5)CC4)c[nH]c23)n1 showed a remaining at 10 min [1] of 87%, an EC50 [2] of 1.04 nM and a CC50 (MT2) of over 300000 nM. It also gave a Papp [6] of under 1.5 ×10⁻⁶ cm/s and a remaining at 10 min [7] of 100%.
Work on COc1cnc(-n2cccn2)c2[nH]cc(C(=O)C(=O)N3CCN(C(=O)c4ccccc4)CC3)c12 yielded a half-life [11] of over 1.67 h, an EC50 [2] of 0.58 nM and a half-life [3] of 1.8 h. It also gave an AUC at 24 h [4] of 25.6 µM·h, a Vd [5] of 0.48 L/kg and a CC50 (MT2) of 288000 nM. The half-life [12] was over 1.67 h, the Papp [6] was under 1.5 ×10⁻⁶ cm/s and the clearance [8] was 5.6 mL/min/kg. For the same compound, the bioavailability [9] was 77.1%.

Source: ChEMBL document CHEMBL4130629 (J Med Chem, 2018)
